{"data": "Assay results from different studies", "read-out": "metabolic stability", "species": "human", "matrix": "liver microsomes", "note": "Protocols differ between the studies behind these lines."}
{"Structure (SMILES)": "Cc1cc(Nc2ccc(C(F)(F)F)cc2)c2ccccc2n1", "microsomal CLint": "4.8 µL/min/mg"}
{"Structure (SMILES)": "Cc1cc(Nc2ccnc3ccc(-c4ccc(S(=O)(=O)N5CCOCC5)cc4)cc23)on1", "microsomal CLint": "69.8 µL/min/mg"}
{"Structure (SMILES)": "Cc1cc(Nc2ccc(C(F)(F)F)cc2)n2nc(C(F)(F)F)nc2n1", "setting": "1 µM, pH 7.4", "microsomal CLint": "< 6 µL/min/mg"}
{"Structure (SMILES)": "COc1cc2[nH]c(C)c(-c3c(C)noc3C)c(=O)c2cc1Cl", "setting": "1 µM", "microsomal CLint": "< 7 µL/min/mg"}
{"Structure (SMILES)": "COc1cccc(-c2nc3ccccn3c2Nc2ccc(F)cc2)n1", "setting": "3 µM, pH 7.4", "microsomal CLint": "137 µL/min/mg"}
{"Structure (SMILES)": "N#CC1CCN(c2nc(-c3ccccn3)nc3ccccc23)C1 (stereo not shown)", "microsomal CLint": "45 µL/min/mg"}
{"Structure (SMILES)": "COc1cc2[nH]c(C)c(-c3ccc(C)cc3)c(=O)c2cc1Cl", "setting": "1 µM", "microsomal CLint": "21 µL/min/mg"}
{"Structure (SMILES)": "Cc1cnnc(Nc2ccnc3ccc(-c4ccc(S(=O)(=O)N5CCOCC5)cc4)cc23)c1", "microsomal CLint": "126 µL/min/mg"}
{"Structure (SMILES)": "Cc1cc(Nc2ccc(S(F)(F)(F)(F)F)cc2)n2nc(C(C)(F)F)nc2n1", "setting": "1 µM, pH 7.4", "microsomal CLint": "< 6 µL/min/mg"}
{"Structure (SMILES)": "COc1ccc(-c2nc3ccccn3c2N(C)c2ccc(F)cc2)nc1", "setting": "3 µM, pH 7.4", "microsomal CLint": "93 µL/min/mg"}
{"Structure (SMILES)": "O=c1[nH]c(=S)n(Cc2ccc(Cl)cc2CNCC(F)(F)F)c2cc[nH]c12", "microsomal CLint": "8.2 µL/min/mg"}
{"Structure (SMILES)": "C[C@H](C(=O)NC1Cc2ccccc2C1)c1ccc(F)cc1", "setting": "1 µM, 1 h", "microsomal CLint": "120 µL/min/mg"}
{"Structure (SMILES)": "Cn1cnc(-c2nc3ccccn3c2Nc2ccc(F)cc2)c1", "setting": "3 µM, pH 7.4", "microsomal CLint": "17 µL/min/mg"}
{"Structure (SMILES)": "Cc1noc(C)c1Nc1ccnc2ccc(-c3ccc(S(=O)(=O)N4CCOCC4)cc3)cc12", "microsomal CLint": "78.2 µL/min/mg"}
{"Structure (SMILES)": "c1ccc(-c2nc3n(c2-c2cccnc2)CCC3)nc1", "setting": "3 µM, pH 7.4", "microsomal CLint": "24 µL/min/mg"}
{"Structure (SMILES)": "N#CC1CCN(c2nc(-c3ccccn3)nc3ccccc23)CC1", "microsomal CLint": "45 µL/min/mg"}
{"Structure (SMILES)": "Cc1cc(Nc2ccnc3ccc(-c4ccc(S(=O)(=O)N5CCOCC5)cc4)cc23)sn1", "microsomal CLint": "115 µL/min/mg"}
{"Structure (SMILES)": "CCn1cc2c(N3CCC(c4ccccn4)C3)nc(-c3ccccn3)nc2n1 (stereo not shown)", "microsomal CLint": "< 1 µL/min/mg"}
{"Structure (SMILES)": "COc1cc2[nH]c(C)c(-c3ccc(F)cc3F)c(=O)c2cc1Cl", "setting": "1 µM", "microsomal CLint": "9 µL/min/mg"}
{"Structure (SMILES)": "FC(F)(F)c1ccccc1-c1nc(N2CCC(c3ccccn3)C2)c2ccccc2n1 (stereo not shown)", "microsomal CLint": "199 µL/min/mg"}
{"Structure (SMILES)": "O=C(Nc1ccnc(C(F)(F)F)c1)Nc1cccc2c1OC(F)(F)O2", "microsomal CLint": "14 µL/min/mg"}
{"Structure (SMILES)": "Cc1cccnc1CNc1nc(-c2ccccn2)nc2ccccc12", "microsomal CLint": "64 µL/min/mg"}
{"Structure (SMILES)": "COc1cc2[nH]c(C)c(-c3cccc(CO)c3)c(=O)c2cc1Cl", "setting": "1 µM", "microsomal CLint": "< 7 µL/min/mg"}
{"Structure (SMILES)": "C[S+]([O-])c1ccc(-c2c(-c3ccccn3)nc3n2CCC3)cc1 (stereo not shown)", "setting": "3 µM, pH 7.4", "microsomal CLint": "< 3 µL/min/mg"}
{"Structure (SMILES)": "Cn1ccnc1CNc1nc(-c2ccccn2)nc2ccccc12", "microsomal CLint": "24 µL/min/mg"}
{"Structure (SMILES)": "COc1cc2[nH]c(C)c(-c3ccccc3C)c(=O)c2cc1Cl", "setting": "1 µM", "microsomal CLint": "25 µL/min/mg"}
{"Structure (SMILES)": "Fc1ccc(Nc2c(-c3cccc(F)n3)nc3ccccn23)cc1", "setting": "3 µM, pH 7.4", "microsomal CLint": "130 µL/min/mg"}
{"Structure (SMILES)": "C[C@H](C(=O)NC1Cc2ccccc2C1)c1ccccc1", "setting": "1 µM, 1 h", "microsomal CLint": "15 µL/min/mg"}
{"Structure (SMILES)": "CN(C)C(=O)c1ccc(-c2c(-c3ccccn3)nc3n2CCC3)cc1", "setting": "3 µM, pH 7.4", "microsomal CLint": "< 3 µL/min/mg"}
{"Structure (SMILES)": "CCOC(=O)c1c(-c2cccc(Cl)c2)[nH]c2cc(OC)c(F)cc2c1=O", "setting": "19.8 µM, pH 7.4", "microsomal CLint": "< 4 µL/min/mg"}
{"Structure (SMILES)": "COc1cc2[nH]c(C)c(-c3ccc(OC(C)C)cc3)c(=O)c2cc1Cl", "setting": "1 µM", "microsomal CLint": "8 µL/min/mg"}
{"Structure (SMILES)": "O=[N+]([O-])c1ccc(Nc2ccnc3ccc(-c4ccc(S(=O)(=O)N5CCOCC5)cc4)cc23)cn1", "microsomal CLint": "106 µL/min/mg"}
{"Structure (SMILES)": "Fc1ccccc1-c1nc(N2CCC(c3ccccn3)C2)c2ccccc2n1 (stereo not shown)", "microsomal CLint": "186 µL/min/mg"}
{"Structure (SMILES)": "CN(C)C(=N)N=C(N)N", "microsomal CLint": "1.5 µL/min/mg"}
{"Structure (SMILES)": "CN(c1ccc(F)cc1)c1c(-c2cccc(F)n2)nc2ccccn12", "setting": "3 µM, pH 7.4", "microsomal CLint": "170 µL/min/mg"}
{"Structure (SMILES)": "COc1cc2[nH]c(C)c(-c3ccc(OC(F)(F)F)cc3)c(=O)c2cc1Cl", "setting": "1 µM", "microsomal CLint": "< 7 µL/min/mg"}
{"Structure (SMILES)": "CCOCCOc1ccnc2ccc(-c3ccc(S(=O)(=O)N4CCOCC4)cc3)cc12", "microsomal CLint": "> 300 µL/min/mg"}
{"Structure (SMILES)": "COc1cc2[nH]c(C)c(-c3ccc(N(C)C)nc3)c(=O)c2cc1Cl", "setting": "1 µM", "microsomal CLint": "20 µL/min/mg"}
{"Structure (SMILES)": "O=S(=O)(c1ccc(-c2ccc3ncccc3c2)cc1)N1CCOCC1", "microsomal CLint": "13.3 µL/min/mg"}
{"Structure (SMILES)": "CN1CCN(c2nc(-c3ccccn3)nc3ccccc23)CC1", "microsomal CLint": "< 1 µL/min/mg"}
